From ChEMBL document CHEMBL1122596, “Synthesis and evaluation of a novel series of N,N-dimethylisotryptamines” (J Med Chem, 1984) come the findings set out here.

The IC50 is the concentration that inhibits the measured activity by half.

Molecules are shown by their SMILES. Several values for one entry are separate records, joined by “and”; a condition that tells them apart may be missing. Equal entries are not always repeated.

Test [1] has as its target 5-hydroxytryptamine receptor 2B (Rattus norvegicus, UniProt P30994). Briefly: Displacement of [3H]5-HT binding to serotonin receptor of rat fundus membranes. To be noted: read-out: pA2 (converted). Background: Displacement assays read how much labelled ligand stays bound in the presence of the test substance.
The species entered for test [2] is Rattus norvegicus. Briefly: Mean responses per minute during the extinction session. Type of test: functional. The method, boiled down: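 Male Sprague-Dawley rats trained in a two-lever operant task to discriminate racemic DOM (1.0 mg/kg) from saline, given 15 min before a VI-15s reinforcement schedule. Test compound given by injection before a 2.5-min nonreinforced extinction session. Read-outs are DOM-lever responses as percent of total responses, and responses per minute. Values are means ±SEM over the animals responding; no responding was recorded as disruption.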

Test [3] has as its system Rattus norvegicus. Briefly: Responses made on the DOM -appropriate lever as a percent of total responses; data was collected during the 2.5 min extinction session at 12 mg/kg dose. Type of test: functional. The procedure, abridged:
(§1)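 Male Sprague-Dawley rats trained to tell racemic DOM (1.0 mg/kg) from saline in a two-lever operant task (VI-15s schedule). Drug was given 15 min before a 2.5-min nonreinforced extinction session. The read-out was DOM-appropriate lever responses as % of total responses, with about 5 rats per dose. ED50 was taken from dose-response data by Finney's method.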

For test [4], the system named is Rattus norvegicus. Kind of test: Responses made on the DOM -appropriate lever as a percent of total responses; data was collected during the 2.5 min extinction session at 7 mg/kg dose. Type of test: functional. The method, boiled down:
as §1

The target of test [5] is Serotonin (5-HT) receptor. Briefly: Evaluated for inhibition of specific [3H]5-HT receptor binding in rat cortex. The procedure, abridged: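 Rat cortex (dorsal to rhinal sulcus) from male Sprague-Dawley rats (150–200 g), pooled, homogenized in 0.05 M Tris-HCl pH 7.4, washed four times by centrifugation with a 37 °C 10-min incubation between washes. [3H]-5-HT binding done with varying test compound concentrations in 50 mM Tris pH 7.4, 10 μM pargyline, 4 mM CaCl2, 7 min at 37 °C. Filtered on glass fibre. Specific binding taken as the difference with 1 μM metergoline.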

Chain of 5-hydroxytryptamine receptor 2B (P30994 whole entry): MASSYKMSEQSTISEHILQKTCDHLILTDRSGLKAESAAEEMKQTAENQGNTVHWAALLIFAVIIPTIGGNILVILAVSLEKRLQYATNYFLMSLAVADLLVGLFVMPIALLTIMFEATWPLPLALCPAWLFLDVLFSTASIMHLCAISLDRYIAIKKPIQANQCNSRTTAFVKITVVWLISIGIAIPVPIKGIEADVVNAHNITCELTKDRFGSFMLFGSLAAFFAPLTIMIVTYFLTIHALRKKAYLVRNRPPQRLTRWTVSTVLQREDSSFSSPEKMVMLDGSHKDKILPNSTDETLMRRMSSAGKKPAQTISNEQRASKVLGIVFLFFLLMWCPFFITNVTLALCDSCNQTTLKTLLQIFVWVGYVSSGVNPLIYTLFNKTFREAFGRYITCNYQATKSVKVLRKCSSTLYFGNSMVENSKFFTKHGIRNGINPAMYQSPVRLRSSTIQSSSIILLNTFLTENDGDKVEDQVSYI

In the case of `CCN(CCN(C)C)c1ccccc1`, the Kb in test [1] was 537 nM. Take `CN(C)CCn1cnc2ccccc21`: the Response rate in the test filed under Rattus norvegicus [2] was 12.6 and 15.2. The DOM in the test with Rattus norvegicus [3] and in the test on Rattus norvegicus [4] was 0% throughout. For the same compound, the Kb in test [1] is 138 nM. In turn, `COc1ccc2c(CCN)c[nH]c2c1` registered an IC50 in test [5] of 630 nM. As for `COc1cccc2[nH]cc(CCN)c12`, in test [5], the IC50 is listed as 220 nM. As for `NCCC1CNc2ccccc21` (centres undefined), in test [1], the Kb is 2090 nM. For the compound `CN(C)CCN1CCc2ccccc21`, in test [1], the Kb was 269 nM.
